Reference: publication PMC3629979 (Molecular imaging, 2010)

Assays:
U87MG tumor = assay: In vivo NIRF optical imaging of U87MG tumor-bearing nude mice; settings: for nonspecific tumor targeting / accumulation of unconjugated dye: Cy5.5 and Cy7 data not shown; for tumor to muscle ratio, time course: 1, 2 and 4 hours postinjection, in words; for tumor to muscle ratio, time course / tumor to muscle ratio: 0.5 nmol i.v.; for tumor to muscle ratio: light intensity ratio, 4 hours postinjection, mean ± SD, n = 3
[1] = for kidney uptake: 4 hours postinjection, 0.5 nmol i.v., ex vivo imaging, in words; for excretion route: inferred from kidney uptake at 4 hours postinjection
in vivo = settings: female, athymic nude, mouse, U87MG tumor, iv, 0.5 nmol
murine integrin β3 = assay: Immunofluorescence colocalization in U87MG tumor sections, murine integrin β3; type: in vivo; settings: 1 nmol i.v., 30 minutes postinjection; frozen tumor sections; one mouse
Outline: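 Single female athymic nude mouse with subcutaneous U87MG xenograft (5 × 10⁶ cells, right front flank; tumours 100 to 300 mm³) given 1 nmol Cy5.5-labelled test compound by tail vein. Killed at 30 min, perfused with 20 mL PBS, tumour frozen-sectioned. Sections incubated 1 h at room temperature with hamster antimouse integrin β3 (1:100), then FITC secondary (1:200). Fluorescence microscopy overlay.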

Molecule	nonspecific tumor targeting / accumulation of unconjugated dye (U87MG tumor)	kidney uptake [1]	excretion route [1]	tissue uptake at 4 h (in vivo)	tumor to muscle ratio, time course (U87MG tumor)	tumor to muscle ratio (U87MG tumor)	further results
CCN1C(=CC=CC=CC=CC2=[N+](CCCCCC(=O)O)c3ccc(S(=O)(=O)O)cc3C2(C)C)C(C)(C)c2cc(S(=O)(=O)[O-])ccc21 [Cy7, reference compound]	relatively high tumor-nonspecific targeting	–	–	–	–	–	–
CC1(C)C(/C=C/C2=C(Oc3ccc(S(=O)(=O)O)cc3)C(=C/C=C3/N(CCCCS(=O)(=O)O)c4ccc(S(=O)(=O)[O-])cc4C3(C)C)/CCC2)=[N+](CCCCCC(=O)O)c2ccc(S(=O)(=O)O)cc21 [IRDye800, reference compound]	only a lower nonspecific tumor accumulation	–	–	–	–	–	–
CC1(C)C(=CC=C2CCCC(C=CC3=[N+](CCCCCC(=O)N[C@@H](CCC(=O)NCCOCCOCCOCCOCCC(=O)NCCCC[C@@H]4NC(=O)[C@@H](Cc5ccccc5)NC(=O)[C@H](CC(=O)O)NC(=O)CNC(=O)[C@H](CCCNC(=N)N)NC4=O)C(=O)NCCOCCOCCOCCOCCC(=O)NCCCC[C@@H]4NC(=O)[C@@H](Cc5ccccc5)NC(=O)[C@H](CC(=O)O)NC(=O)CNC(=O)[C@H](CCCNC(=N)N)NC4=O)c4ccc(S(=O)(=O)O)cc4C3(C)C)=C2Oc2ccc(S(=O)(=O)O)cc2)N(CCCCS(=O)(=O)[O-])c2ccc(S(=O)(=O)O)cc21 [IRDye800-PEG4-RGD2, IRDye800-E[PEG4-c(RGDfK)]2]	–	high kidney uptake	mainly excreted by the renal route	5.87 ± 1.21 %ID/g	increased tumor to muscle ratios from 1 to 4 hours	4.63 ± 0.28	–
CC1(C)C(=CC=C2CCCC(C=CC3=[N+](CCCCCC(=O)N[C@@H](CCC(=O)NCCCC[C@@H]4NC(=O)[C@@H](Cc5ccccc5)NC(=O)[C@H](CC(=O)O)NC(=O)CNC(=O)[C@H](CCCNC(=N)N)NC4=O)C(=O)NCCCC[C@@H]4NC(=O)[C@@H](Cc5ccccc5)NC(=O)[C@H](CC(=O)O)NC(=O)CNC(=O)[C@H](CCCNC(=N)N)NC4=O)c4ccc(S(=O)(=O)O)cc4C3(C)C)=C2Oc2ccc(S(=O)(=O)O)cc2)N(CCCCS(=O)(=O)[O-])c2ccc(S(=O)(=O)O)cc21 [IRDye800-RGD2, IRDye800-E[c(RGDfK)]2]	–	high kidney uptake	mainly excreted by the renal route	2.71 ± 0.77 %ID/g	increased tumor to muscle ratios from 1 to 4 hours	3.31 ± 0.22	–
Cy5.5 [reference compound]	relatively high tumor-nonspecific targeting	–	–	–	–	–	–
Cy5.5-E[PEG4-c(RGDfK)]2 [Cy5.5-PEG4-RGD2]	–	–	–	–	–	–	colocalization with murine integrin β3 (murine integrin β3): good colocalization
